Screening data as filed in PubChem BioAssay.
hERG rescue: shields human hERG channel from block by proarrhythmic agents; CHO-hERG, FluxOR thallium flux, dofetilide IC70 present; activation (rescue from dofetilide block), less the hit threshold, % at 10 µM; 310,000 tested, 0.51% active; AID 1511;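 active = activation above the mean of controls blocked by dofetilide plus 5 SD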;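 note: thallium influx through hERG after potassium depolarization seen as dye fluorescence rise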
KCNK3 block: human KCNK3 channel inhibition, primary screen. O14649. CHO-KCNK3 thallium flux, FluxOR fluorescence; hits give low values. B-score at 10 µM. 340,000 tested, 0.84% active;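 active = B-score under library mean minus 4 SD, starting fluorescence ratio at most library mean plus 5 SD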;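 note: more negative B-score means stronger inhibition of thallium flux through KCNK3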
KCNQ1 pot: potentiators or activators of human KCNQ1 potassium channel | P51787 | CHO-K1 KCNQ1, thallium flux FluxOR fluorescence; hits give high values | B-score at 10 µM | 310,000 tested, 0.35% active | AID 2648;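 active = fluorescence ratio B-score, a plate-corrected score, at least three library SD, with initial intensity B-score within 5 SD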
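Assay system: CHO-K1 cells stably expressing KCNQ1; Medium: assay buffer with matched DMSO; Also added: K+/Tl+ depolarizing stimulus; Dosing: single dose; Timing: dye 90 min, compound 20 min, room temperature; Measured by: kinetic FluxOR thallium fluorescence, 10-s 1-Hz baseline, 110-s post-stimulus read; Read-out: peak-minus-minimum fluorescence over initial fluorescence, negative-control normalized, B-scored.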
KCNQ1 inh: human KCNQ1 channel inhibition; P51787; 310,000 tested, 1.3% active; AID 2642; CHO-K1 KCNQ1, FluxOR thallium flux fluorescence; hits give high values; B-score at 10 µM;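 active = compounds whose thallium flux B-score, printed positive for inhibition, exceeds three library SD while starting fluorescence stays within three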;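 note: channel opened by potassium depolarization with thallium stimulus after 20 min compound exposure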
KCNK9 block: blocks the human KCNK9 two-pore domain potassium channel; Q9NPC2; HEK293 KCNK9, FluxOR thallium flux fluorescence; hits give low values; B-score at 10 µM; 310,000 tested, 1.2% active; AID 488922;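 active = ratio B-score over 3 SD below the library mean, with starting fluorescence within 5 SD of its mean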;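 note: negative B-score means less thallium flux so channel inhibition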
Kir21 block: Kir2.1 (mouse) channel inhibition; P35561; HEK293-Kir2.1, FluxOR thallium flux fluorescence; hits give low values; B-score at 10 µM; 310,000 tested, 0.85% active; AID 1672;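 active = fluorescence ratio B-score at or below minus 3 SD of library scores, with starting-brightness B-score within 2 SD, cut at about -4.2 in these data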;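 note: channel flux triggered by added potassium and thallium sulfate stimulus; B-score of peak minus minimum fluorescence over baseline after thallium stimulus; more negative B-score means stronger Kir2.1 block with less thallium influx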
KCNQ1 inh valid: reconfirmed blocker of the human KCNQ1 potassium channel; shares compounds with KCNQ1 inh; KCNQ1 cell line, FluxOR thallium flux fluorescence; inhibition, % at 10 µM; 1,600 tested, 93% active; AID 588353;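 active = primary screen active, with duplicate mean exceeding buffer control mean plus 3 SD of buffer wells, cut at about 28% in these data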
CHO KCNQ1 ctr: KCNQ1 inhibitor counter-screen hit in parental CHO cells; shares compounds with KCNQ1 inh; parental CHO-K1, FluxOR thallium flux fluorescence ratio; hits give low values; zero means no signal rise above baseline; fluorescence ratio (Tl flux) at 10 µM; 1,600 tested, 21% active;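 active = mean of duplicate thallium-flux fluorescence ratios in parental host cells more than 5 SD below the buffer control mean, cut at about 0.38 in these data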;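 note: ratio is peak minus minimum fluorescence divided by baseline fluorescence; actives read low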
KCNQ1 ephys val: blocks human KCNQ1 current in automated patch clamp. shares compounds with KCNQ1 inh. KCNQ1-CHO cells. calls only at 10 µM. 490 tested, 20% active;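 active = KCNQ1 current drop exceeding 3 SD of negative control wells, seen in both duplicate runs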;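 note: steady state current during a 2 s step from -80 to +40 mV; negative values mean current inhibition and positive values mean potentiation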
KCNQ2 inh: rat KCNQ2 inhibition in KCNQ1 inhibitor specificity screen; shares compounds with KCNQ1 inh; KCNQ2 cells, FluxOR thallium flux fluorescence; inhibition, % at 10 µM; 1,600 tested, 71% active;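 active = mean percent inhibition of the KCNQ2 thallium signal more than 5 SD above the buffer-only control wells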;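 note: KCNQ2 expressed in CHO cells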
KCNQ1-KCNE1 inh: KCNQ1 inhibitor that also blocks human KCNQ1/KCNE1 channel. shares compounds with KCNQ1 inh. KCNQ1/KCNE1 cells, FluxOR thallium flux fluorescence. inhibition, % at 10 µM. 1,600 tested, 77% active. AID 652147;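 active = mean percent inhibition of duplicate wells above the buffer-only control mean plus 3 SD of those controls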
Of the large screens only hits and unclear results are named; the others gave an inactive call (follow-up assays come after a bar, where shown). A selection: hits, their analogues and other compounds. The true share with any hit is near 3.8%.

CC1CCN(C(=O)c2cc3nc(-c4ccccc4)cc(-c4ccccc4)n3n2)CC1	KCNQ1 inh 6 | KCNQ1 inh valid 112 | CHO KCNQ1 ctr inactive | KCNQ1 ephys val inactive | KCNQ2 inh 108% | KCNQ1-KCNE1 inh 182%
Cc1cc(C)cc(NC(=S)NC2CC3CCC(C2)N3Cc2ccco2)c1 (stereo unspecified)	none
Cc1ccccc1C(=O)Nc1ccc2c(C#N)c3nc4ccccc4nc3n2c1	KCNQ1 inh 8 | KCNQ1 inh valid 32 | CHO KCNQ1 ctr inactive | KCNQ2 inh 64% | KCNQ1-KCNE1 inh inactive
COc1ccc(C)cc1Nc1n[n+](-c2ccccc2)c(-c2ccc(N(C)C)cc2)s1	KCNQ1 inh 15, KCNK9 block -7.2 | KCNQ1 inh valid active | CHO KCNQ1 ctr 0.22 | KCNQ2 inh inactive | KCNQ1-KCNE1 inh inactive
c1ccc(CN2CCN(c3ncnc4c3[nH]c3ccccc34)CC2)cc1	KCNQ1 inh 7 | KCNQ1 inh valid 132 | CHO KCNQ1 ctr inactive | KCNQ2 inh 120% | KCNQ1-KCNE1 inh 82%
Cc1cccc(Cn2nc(C(C)(C)C)cc2C(=O)Nc2ccc(F)cc2)c1	KCNQ1 inh 12 | KCNQ1 inh valid 175 | CHO KCNQ1 ctr 0.22 | KCNQ2 inh 144% | KCNQ1-KCNE1 inh active
CCN(CC)S(=O)(=O)c1cccc(-c2n[nH]c(=S)n2C(C)COC)c1 (stereo unspecified)	none
CC(C)Oc1ccc(CNC(=S)Nc2ccccc2)cc1Cl	KCNQ1 inh 7 | KCNQ1 inh valid 50 | CHO KCNQ1 ctr inactive | KCNQ2 inh 59% | KCNQ1-KCNE1 inh 75%
COc1cccc(OCC(=O)NC2CCCCCC2)c1	none (no result: hERG rescue, KCNQ1 pot, KCNQ1 inh, KCNK9 block, Kir21 block)
CCOC(=O)N1CCC(NS(=O)(=O)c2ccccc2)CC1	none
O=c1cc(N2CCCCC2)c(-c2ccccc2)nn1Cc1ccc(Cl)cc1	none
S=C(NCc1ccc(Cl)cc1Cl)NC1CCCCC1	KCNQ1 inh 7 | KCNQ1 inh valid 152 | CHO KCNQ1 ctr inactive | KCNQ1 ephys val active | KCNQ2 inh 65% | KCNQ1-KCNE1 inh inactive
Cc1cc(-c2ccc(S(=O)(=O)N(C)c3ccc(C)c(C)c3)s2)on1	KCNQ1 inh 9 | KCNQ1 inh valid 128 | CHO KCNQ1 ctr 0.34 | KCNQ2 inh 143% | KCNQ1-KCNE1 inh 150%
CN1C(=O)c2ccc(NC(=O)CSc3ccccc3)cc2C1=O	none
O=C1CSC(c2ccccc2[N+](=O)[O-])N1c1ccc(O)cc1 (stereo unspecified)	none
O=C(Nc1nc(-c2ccccc2)c(C(=O)c2ccccc2)s1)c1ccc(S(=O)(=O)N2CCCCC2)cc1	KCNQ1 inh 8 | KCNQ1 inh valid 83 | CHO KCNQ1 ctr inactive | KCNQ2 inh inactive | KCNQ1-KCNE1 inh 112%
CCOc1ncccc1C(=O)OCC(=O)NC(=O)NC(C)C	KCNQ1 inh 8 | KCNQ1 inh valid inactive | CHO KCNQ1 ctr inactive | KCNQ2 inh inactive | KCNQ1-KCNE1 inh inactive
Cc1ccc(C)c(NS(=O)(=O)c2c(C)nn(C)c2C)c1	none
Cn1c(Oc2ccc(F)cc2F)c(C=O)c2ccccc21	none
CCOc1ccccc1NC(=O)C(OC(=O)c1ccccc1)c1ccccc1 (stereo unspecified)	KCNQ1 inh 6, KCNK9 block -6.9 | KCNQ1 inh valid 90 | CHO KCNQ1 ctr inactive | KCNQ1 ephys val inactive | KCNQ2 inh 107% | KCNQ1-KCNE1 inh 126%
Cc1cc(Br)ccc1NC(=O)c1sc2ncnc(N3CCN(c4ccccn4)CC3)c2c1C	KCNQ1 inh 6 | KCNQ1 inh valid 89 | CHO KCNQ1 ctr inactive | KCNQ1 ephys val inactive | KCNQ2 inh 104% | KCNQ1-KCNE1 inh 82%
Cc1ccc(S(=O)(=O)c2c(N)n(Cc3ccco3)c3nc4ccccc4nc23)cc1	KCNQ1 inh 7 | KCNQ1 inh valid 99 | CHO KCNQ1 ctr 0.38 | KCNQ2 inh 74% | KCNQ1-KCNE1 inh 166%
Cc1cc(N2CCCC2=O)cc(C)c1S(=O)(=O)NCCOc1ccc(C(C)(C)C)cc1	KCNQ1 inh 10 | KCNQ1 inh valid 138 | CHO KCNQ1 ctr inactive | KCNQ1 ephys val inactive | KCNQ2 inh 112% | KCNQ1-KCNE1 inh 141%
C/C=C/C(=O)N[C@@H]1c2ccccc2CC[C@@H]1OCc1ccccc1	none (no result: hERG rescue, KCNQ1 pot, KCNQ1 inh, KCNK9 block, Kir21 block)
C/C(=N\Nc1ccc(C(F)(F)F)cn1)c1ccc(S(=O)(=O)NCc2ccco2)cc1	none
OCC1(Cc2ccccc2)CCCN(Cc2cn[nH]c2-c2ccccc2)C1 (stereo unspecified)	none
CCCCn1c(N)c(S(=O)(=O)c2ccc(C)cc2)c2nc3ccccc3nc21	KCNQ1 inh 14 | KCNQ1 inh valid 88 | CHO KCNQ1 ctr 0.38 | KCNQ2 inh 71% | KCNQ1-KCNE1 inh 93%
COc1ccc(NC(=O)c2sc3ncnc(N4CCN(c5ccccn5)CC4)c3c2C)cc1Cl	KCNQ1 inh 8 | KCNQ1 inh valid 80 | CHO KCNQ1 ctr inactive | KCNQ2 inh 97% | KCNQ1-KCNE1 inh 108%
N#C/C(=C(/O)c1ccccc1F)c1nc2cc(C(F)(F)F)ccc2s1	none
Cc1ccnc(NC(=O)CCC(=O)N(CC(=O)NCCc2ccccc2)Cc2ccco2)c1	none (no result: hERG rescue, KCNQ1 pot, KCNQ1 inh, KCNK9 block, Kir21 block)
CC(C)c1noc2ncc(C(=O)c3cc(Cl)cc(Cl)c3O)cc12	KCNQ1 inh 6 | KCNQ1 inh valid 52 | CHO KCNQ1 ctr inactive | KCNQ2 inh inactive | KCNQ1-KCNE1 inh inactive
CCOC(=O)c1cc(-c2ccccc2)sc1NC(=O)CC(C)C	KCNQ1 inh 6 | KCNQ1 inh valid 100 | CHO KCNQ1 ctr 0.35 | KCNQ2 inh 127% | KCNQ1-KCNE1 inh 116%
CC(=O)OC1CCC2(C)C3=CCC4(C)C(C(C)=O)=CCC4C3CCC2C1 (stereo unspecified)	none (no result: hERG rescue, KCNQ1 pot, KCNQ1 inh, KCNK9 block, Kir21 block)
Cc1ccc(NC(=O)c2cc(-c3ccccc3)nn2-c2ccccc2)c(Br)c1	none
COc1ccc(C(C)=O)cc1CSc1nncn1C	KCNQ1 inh 8 | KCNQ1 inh valid 64 | CHO KCNQ1 ctr inactive | KCNQ2 inh 60% | KCNQ1-KCNE1 inh 35%
